According to ChEMBL document CHEMBL4689842, “EUbOPEN Chemogenomics Library wave 1” (2021):

System: Fibroblast
Experiment: Multiplex assay against human fibroblast
Format: toxicity, cell-based
Method in brief: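 At seeding, live cells were stained with Hoechst33342, BioTracker Green Microtubule Cytoskeleton Dye, MitoTracker Red and Annexin V Alexa Fluor 680. After compound addition they were imaged on a CQ1 microscope at 37°C and 5% CO2, and CellPathfinder machine-learning gating sorted them into Hoechst high-intensity objects or normal cells, with normal cells further split into healthy, pyknosed or fragmented nuclei and pyknosed cells into mitotic or apoptotic. Tubulin, mitochondrial-mass and membrane-permeability phenotypes are given as per cents of cells with healthy nuclei.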

[1] = 12 h, 1 µM, compound concentration 1 uM, replicate 1
[2] = 12 h, 1 µM, compound concentration 1 uM, replicate 2
[3] = 12 h, 10 µM, compound concentration 10 uM, replicate 1
[4] = 12 h, 10 µM, compound concentration 10 uM, replicate 2
[5] = 24 h, 1 µM, compound concentration 1 uM, replicate 1
[6] = 24 h, 1 µM, compound concentration 1 uM, replicate 2
[7] = 24 h, 10 µM, compound concentration 10 uM, replicate 1
[8] = 24 h, 10 µM, compound concentration 10 uM, replicate 2
[9] = 48 h, 1 µM, compound concentration 1 uM, replicate 1
[10] = 48 h, 1 µM, compound concentration 1 uM, replicate 2
[11] = 48 h, 10 µM, compound concentration 10 uM, replicate 1
[12] = 48 h, 10 µM, compound concentration 10 uM, replicate 2

Structure (SMILES): C[C@@H](NCCCc1cccc(C(F)(F)F)c1)c1cccc2ccccc12.Cl [CINACALCET HYDROCHLORIDE]
- Population Apoptotic (%) [1]: 59%
- Population Fragmented Nuclei (%) [1]: 22%
- Population Healthy Nuclei (%) [1]: 46%
- Population Hoechst High Intensity Objects (%) [1]: 16%
- Population Membrane Permeable-Phenotype (%) [1]: 12%
- Population Mitochondria Different-Phenotype (%) [1]: 14%
- Population Mitotic Cells (%) [1]: 40%
- Population Normal (%) [1]: 84%
- Population Pyknosed Nuclei (%) [1]: 30%
- Population Tubulin-Different-Phenotype (%) [1]: 57%
- Total Cell Count [1]: 125
- Population Apoptotic (%) [2]: 33%
- Population Fragmented Nuclei (%) [2]: 10%
- Population Healthy Nuclei (%) [2]: 76%
- Population Hoechst High Intensity Objects (%) [2]: 9%
- Population Membrane Permeable-Phenotype (%) [2]: 11%
- Population Mitochondria Different-Phenotype (%) [2]: 22%
- Population Mitotic Cells (%) [2]: 66%
- Population Normal (%) [2]: 90%
- Population Pyknosed Nuclei (%) [2]: 12%
- Population Tubulin-Different-Phenotype (%) [2]: 36%
- Total Cell Count [2]: 52
- Population Apoptotic (%) [3]: 57%
- Population Fragmented Nuclei (%) [3]: 33%
- Population Healthy Nuclei (%) [3]: 35%
- Population Hoechst High Intensity Objects (%) [3]: 11%
- Population Membrane Permeable-Phenotype (%) [3]: 4%
- Population Mitochondria Different-Phenotype (%) [3]: 73%
- Population Mitotic Cells (%) [3]: 42%
- Population Normal (%) [3]: 88%
- Population Pyknosed Nuclei (%) [3]: 30%
- Total Cell Count [3]: 155
- Population Apoptotic (%) [4]: 88%
- Population Fragmented Nuclei (%) [4]: 20%
- Population Healthy Nuclei (%) [4]: 23%
- Population Hoechst High Intensity Objects (%) [4]: 7%
- Population Membrane Permeable-Phenotype (%) [4]: 33%
- Population Mitochondria Different-Phenotype (%) [4]: 93%
- Population Mitotic Cells (%) [4]: 11%
- Population Normal (%) [4]: 92%
- Population Pyknosed Nuclei (%) [4]: 55%
- Population Tubulin-Different-Phenotype (%) [4]: 93%
- Total Cell Count [4]: 68
- Population Apoptotic (%) [5]: 38%
- Population Fragmented Nuclei (%) [5]: 25%
- Population Healthy Nuclei (%) [5]: 50%
- Population Hoechst High Intensity Objects (%) [5]: 15%
- Population Membrane Permeable-Phenotype (%) [5]: 16%
- Population Mitochondria Different-Phenotype (%) [5]: 12%
- Population Mitotic Cells (%) [5]: 61%
- Population Normal (%) [5]: 84%
- Population Pyknosed Nuclei (%) [5]: 24%
- Population Tubulin-Different-Phenotype (%) [5]: 65%
- Total Cell Count [5]: 128
- Population Apoptotic (%) [6]: 36%
- Population Fragmented Nuclei (%) [6]: 8%
- Population Healthy Nuclei (%) [6]: 69%
- Population Hoechst High Intensity Objects (%) [6]: 7%
- Population Membrane Permeable-Phenotype (%) [6]: 5%
- Population Mitochondria Different-Phenotype (%) [6]: 26%
- Population Mitotic Cells (%) [6]: 63%
- Population Normal (%) [6]: 92%
- Population Pyknosed Nuclei (%) [6]: 22%
- Population Tubulin-Different-Phenotype (%) [6]: 17%
- Total Cell Count [6]: 53
- Population Apoptotic (%) [7]: 65%
- Population Fragmented Nuclei (%) [7]: 35%
- Population Healthy Nuclei (%) [7]: 35%
- Population Hoechst High Intensity Objects (%) [7]: 11%
- Population Membrane Permeable-Phenotype (%) [7]: 10%
- Population Mitochondria Different-Phenotype (%) [7]: 71%
- Population Mitotic Cells (%) [7]: 34%
- Population Normal (%) [7]: 88%
- Population Pyknosed Nuclei (%) [7]: 28%
- Population Tubulin-Different-Phenotype (%) [7]: 89%
- Total Cell Count [7]: 208
- Population Apoptotic (%) [8]: 92%
- Population Fragmented Nuclei (%) [8]: 15%
- Population Healthy Nuclei (%) [8]: 32%
- Population Hoechst High Intensity Objects (%) [8]: 24%
- Population Membrane Permeable-Phenotype (%) [8]: 52%
- Population Mitochondria Different-Phenotype (%) [8]: 88%
- Population Mitotic Cells (%) [8]: 7%
- Population Normal (%) [8]: 75%
- Population Pyknosed Nuclei (%) [8]: 51%
- Population Tubulin-Different-Phenotype (%) [8]: 82%
- Total Cell Count [8]: 69
- Population Apoptotic (%) [9]: 46%
- Population Fragmented Nuclei (%) [9]: 33%
- Population Healthy Nuclei (%) [9]: 52%
- Population Hoechst High Intensity Objects (%) [9]: 19%
- Population Membrane Permeable-Phenotype (%) [9]: 16%
- Population Mitochondria Different-Phenotype (%) [9]: 5%
- Population Mitotic Cells (%) [9]: 53%
- Population Normal (%) [9]: 80%
- Population Pyknosed Nuclei (%) [9]: 14%
- Population Tubulin-Different-Phenotype (%) [9]: 40%
- Total Cell Count [9]: 130
- Population Apoptotic (%) [10]: 66%
- Population Fragmented Nuclei (%) [10]: 50%
- Population Healthy Nuclei (%) [10]: 47%
- Population Hoechst High Intensity Objects (%) [10]: 10%
- Population Membrane Permeable-Phenotype (%) [10]: 15%
- Population Mitochondria Different-Phenotype (%) [10]: 4%
- Population Mitotic Cells (%) [10]: 33%
- Population Normal (%) [10]: 89%
- Population Pyknosed Nuclei (%) [10]: 1%
- Population Tubulin-Different-Phenotype (%) [10]: 58%
- Total Cell Count [10]: 169
- Population Apoptotic (%) [11]: 90%
- Population Fragmented Nuclei (%) [11]: 42%
- Population Healthy Nuclei (%) [11]: 36%
- Population Hoechst High Intensity Objects (%) [11]: 13%
- Population Membrane Permeable-Phenotype (%) [11]: 5%
- Population Mitochondria Different-Phenotype (%) [11]: 68%
- Population Mitotic Cells (%) [11]: 10%
- Population Normal (%) [11]: 86%
- Population Pyknosed Nuclei (%) [11]: 20%
- Population Tubulin-Different-Phenotype (%) [11]: 80%
- Total Cell Count [11]: 226
- Population Apoptotic (%) [12]: 92%
- Population Fragmented Nuclei (%) [12]: 35%
- Population Healthy Nuclei (%) [12]: 8%
- Population Hoechst High Intensity Objects (%) [12]: 23%
- Population Membrane Permeable-Phenotype (%) [12]: 25%
- Population Mitochondria Different-Phenotype (%) [12]: 25%
- Population Mitotic Cells (%) [12]: 7%
- Population Normal (%) [12]: 76%
- Population Pyknosed Nuclei (%) [12]: 55%
- Population Tubulin-Different-Phenotype (%) [12]: 50%
- Total Cell Count [12]: 121
